Active and inactive are the calls of the source. The calls are words filed in the database; no cut-off is given here.
Assays:
[1] = molecular target: T1, 5-hydroxytryptamine receptor 1A (Homo sapiens, UniProt P08908); assay: Displacement of [3H]8-OH-DPAT from 5HT1A receptor expressed in CHO cells by liquid scintillation counting; type: cell-based
T1 sequence (P08908 whole entry): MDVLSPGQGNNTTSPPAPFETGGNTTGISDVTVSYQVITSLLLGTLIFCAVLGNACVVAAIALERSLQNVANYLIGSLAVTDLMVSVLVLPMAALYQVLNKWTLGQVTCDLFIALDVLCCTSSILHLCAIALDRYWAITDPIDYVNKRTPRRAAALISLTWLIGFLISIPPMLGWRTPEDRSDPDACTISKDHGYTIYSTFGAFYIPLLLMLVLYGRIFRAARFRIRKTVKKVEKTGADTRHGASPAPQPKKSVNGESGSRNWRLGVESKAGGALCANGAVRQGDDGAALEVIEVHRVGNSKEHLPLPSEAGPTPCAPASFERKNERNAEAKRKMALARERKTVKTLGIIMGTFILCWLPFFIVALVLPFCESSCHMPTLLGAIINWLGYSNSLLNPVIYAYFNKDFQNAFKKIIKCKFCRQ
Summary of the method: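 Binding buffer 50 mM Tris, 4 mM MgCl2, pH 7.4. Nonspecific binding defined with 10 μM of a selective 5-HT1A antagonist. GF/B filtration with cold Tris/EDTA wash, scintillation counting. IC50/Ki by sigmoidal nonlinear regression. Mean of 5-6 experiments.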

D(1A) dopamine receptor = D(1A) dopamine receptor (Homo sapiens, UniProt P21728); assay: Displacement of [3H]SCH23390 from dopamine D1 receptor expressed in HEK293 cells by liquid scintillation counting; type: cell-based
Sequence of D(1A) dopamine receptor (P21728 whole entry): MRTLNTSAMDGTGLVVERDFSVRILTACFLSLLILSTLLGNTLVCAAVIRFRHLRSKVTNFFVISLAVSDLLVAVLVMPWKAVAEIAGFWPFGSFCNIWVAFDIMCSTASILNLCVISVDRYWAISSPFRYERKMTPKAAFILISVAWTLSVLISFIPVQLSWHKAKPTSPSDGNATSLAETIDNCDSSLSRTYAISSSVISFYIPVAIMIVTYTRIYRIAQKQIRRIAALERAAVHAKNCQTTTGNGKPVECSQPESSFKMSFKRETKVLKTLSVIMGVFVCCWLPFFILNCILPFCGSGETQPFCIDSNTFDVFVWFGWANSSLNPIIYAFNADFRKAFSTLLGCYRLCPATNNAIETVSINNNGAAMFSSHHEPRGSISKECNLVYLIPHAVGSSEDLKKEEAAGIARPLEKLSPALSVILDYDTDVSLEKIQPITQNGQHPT
Summary of the method: (§1)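 Membranes from stably transfected HEK293 cells (15 μg/tube) expressing D1 (radioligand [3H]SCH23390) or D2 (radioligand [3H]spiperone), 0.7 nM radioligand, compound 1 nM–100 μM, duplicate tubes, 50 min at 30 °C. Buffer 50 mM Tris, 4 mM MgCl2, pH 7.4. Nonspecific binding with 10 μM SCH23390 (D1) or spiperone (D2). GF/B filtration, scintillation counting. Ki by sigmoidal nonlinear regression.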

D(2) dopamine receptor = D(2) dopamine receptor (Homo sapiens, UniProt P14416); assay: Displacement of [3H]spiperone from dopamine D2 receptor expressed in HEK293 cells by liquid scintillation counting; type: cell-based; summary of the method: as §1
Sequence of D(2) dopamine receptor (P14416 whole entry): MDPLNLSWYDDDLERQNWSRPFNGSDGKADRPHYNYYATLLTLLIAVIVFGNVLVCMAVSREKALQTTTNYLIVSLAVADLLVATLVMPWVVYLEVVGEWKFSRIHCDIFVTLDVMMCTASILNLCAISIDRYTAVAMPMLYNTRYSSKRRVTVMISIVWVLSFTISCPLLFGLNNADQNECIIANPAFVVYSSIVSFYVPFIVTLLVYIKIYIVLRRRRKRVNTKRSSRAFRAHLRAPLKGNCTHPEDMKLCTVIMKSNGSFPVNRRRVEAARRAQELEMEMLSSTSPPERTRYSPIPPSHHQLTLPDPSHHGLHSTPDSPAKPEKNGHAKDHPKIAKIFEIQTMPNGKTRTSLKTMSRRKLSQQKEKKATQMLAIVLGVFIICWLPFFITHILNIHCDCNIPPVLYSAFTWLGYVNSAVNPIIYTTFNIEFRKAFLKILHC

Rattus norvegicus [2] = assay: Anxiolytic effect in Sprague-Dawley rat assessed as increase in number of entries at open arm at 3 mg/kg, ip pretreated for 1 hr by elevated plus maze test; type: functional, organism-based; design: dose 3 mg/kg
Summary of the method: (§2)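 Male rats, 250-300 g, given saline or test compound ip (1.0 or 3.0 mg/kg) 1 h before the maze. Two open and two closed arms (40 cm walls), 50 × 10 cm arms, raised 50 cm. Rat placed on centre facing a closed arm and allowed 5 min to explore. Video tracking recorded open-arm entries and time. Mean ± SE, n = 7-9; comparison to the saline group.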

Rattus norvegicus [3] = assay: Anxiolytic effect in Sprague-Dawley rat assessed as increase in number of entries at open arm at 1 mg/kg, ip pretreated for 1 hr by elevated plus maze test; type: functional, organism-based; design: dose 1 mg/kg; summary of the method: as §2
Rattus norvegicus [4] = assay: Anxiolytic effect in Sprague-Dawley rat assessed as increase in time spent at open arm at 1 mg/kg, ip pretreated for 1 hr by elevated plus maze test; type: functional, organism-based; design: dose 1 mg/kg; summary of the method: as §2
[5] = molecular target: T1, 5-hydroxytryptamine receptor 1A; assay: […] activity at 5HT1A receptor expressed in CHO cells assessed as inhibition of 5-HT-stimulated [35S]GTPgamma binding; type: functional, cell-based
Rattus norvegicus [6] = assay: Anxiolytic effect in Sprague-Dawley rat assessed as increase in time spent at open arm at 3 mg/kg, ip pretreated for 1 hr by elevated plus maze test; type: functional, organism-based; design: dose 3 mg/kg; summary of the method: as §2
[7] = molecular target: T2, 5-hydroxytryptamine receptor 1A (Homo sapiens) (UniProt P08908); assay: Antagonist activity at 5HT1A receptor expressed in CHO cells assessed as inhibition of 5-HT-stimulated [35S]GTPgamma binding relative to control; type: functional, cell-based
T2 sequence (whole entry): T1 sequence (P08908 whole entry)

[8] = molecular target: T2, 5-hydroxytryptamine receptor 1A (Homo sapiens); assay: Agonist activity at 5HT1A receptor expressed in CHO cells assessed as stimulation of [35S]GTPgamma binding relative to control; type: functional, cell-based
[9] = molecular target: T1, 5-hydroxytryptamine receptor 1A; assay: Agonist activity at 5HT1A receptor expressed in CHO cells assessed as stimulation of [35S]GTPgamma binding; type: functional, cell-based
Rattus norvegicus [10] = assay: Increase in ventral tegmental area dopaminergic neuron bursting level in D2-like receptor antagonist raclopride-pretreated Sprague-Dawley rat at 1 mg/kg, iv in presence of 5HT1A receptor antagonist WAY-100635 administered post compound dose; type: functional, organism-based; design: dose 1 mg/kg
Rattus norvegicus [11] = assay: Increase in ventral tegmental area dopaminergic neuron bursting level in D2-like receptor antagonist raclopride-pretreated Sprague-Dawley rat at 1 mg/kg, iv relative to untreated control; type: functional, organism-based; design: dose 1 mg/kg
Rattus norvegicus [12] = assay: Increase in ventral tegmental area dopaminergic neuron bursting level in D2-like receptor antagonist raclopride-pretreated Sprague-Dawley rat at 1 mg/kg, iv in pretreated with 5HT1A receptor antagonist WAY-100635; type: functional, organism-based; design: dose 1 mg/kg
Rattus norvegicus [13] = assay: Increase in ventral tegmental area dopaminergic neuron firing rate in D2-like receptor antagonist raclopride-pretreated Sprague-Dawley rat at 1 mg/kg, iv in pretreated with 5HT1A receptor antagonist WAY-100635; type: functional, organism-based; design: dose 1 mg/kg
Rattus norvegicus [14] = assay: Increase in ventral tegmental area dopaminergic neuron firing rate in D2-like receptor antagonist raclopride-pretreated Sprague-Dawley rat at 1 mg/kg, iv in presence of 5HT1A receptor antagonist WAY-100635 administered post compound dose; type: functional, organism-based; design: dose 1 mg/kg

Structure (SMILES) | Ki ([1]; read-out: Ki) [nM] | Ki (D(1A) dopamine receptor) [µM] | Ki (D(2) dopamine receptor) [µM] | other results
C=CCOc1cccc2c1-c1cccc3c1[C@@H](C2)N(CCC)CC3 | 279 | > 10 | > 10 | –
C[C@H]1Cc2ccc3c(c2O1)-c1cccc2c1[C@@H](C3)N(C)CC2 (relative stereo) | 45.3 | > 10 | > 10 | Activity (Rattus norvegicus [2]): inactive; Activity (Rattus norvegicus [3]): inactive; Activity (Rattus norvegicus [4]): inactive; IC50 ([5]; read-out: IC50): 18 nM; Activity (Rattus norvegicus [6]): inactive; Imax [7]: 100%; Emax [8]: inactive; EC50 ([9]; cho): Not Active
CCCN1CCc2cccc3c2[C@H]1Cc1ccc2c(c1-3)OC(C)C2C (mixture of isomers) | 90 | – | – | –
CCCN1CCc2cccc3c2[C@H]1Cc1ccc2c(c1-3)OC(C)(C)C2 | 630 | > 10 | > 10 | –
C=CC(C)c1ccc(O)c2c1C[C@@H]1c3c(cccc3-2)CCN1CCC (mixture of isomers) | 626 | – | – | –
CC1Cc2ccc3c(c2O1)-c1cccc2c1[C@@H](C3)N(C)CC2 (mixture of isomers) | 6.7 | > 10 | > 10 | IC50 ([5]; read-out: IC50): 323 nM; Imax [7]: 100%; Emax [8]: inactive; EC50 ([9]; cho): Not Active
CCCN1CCc2cccc3c2[C@H]1Cc1ccc2c(C)c(C)oc2c1-3 | 510 | > 10 | > 10 | –
C/C=C/COc1cccc2c1-c1cccc3c1[C@@H](C2)N(CCC)CC3 | 11 | – | – | –
CCCN1CCc2cccc3c2[C@H]1Cc1c(CC=C(C)C)ccc(O)c1-3 | – | > 10 | > 10 | Ki ([1]; cho): Not Active
C#CCOc1cccc2c1-c1cccc3c1[C@@H](C2)N(C)CC3 | 14 | > 10 | > 10 | Emax [8]: 73%; EC50 ([9]; read-out: EC50): 180 nM
C=CC(C)c1ccc2c(c1O)-c1cccc3c1[C@@H](C2)N(CCC)CC3 (mixture of isomers) | > 10000 | – | – | –
C[C@@H]1Cc2ccc3c(c2O1)-c1cccc2c1[C@@H](C3)N(C)CC2 (relative stereo) | 3.1 | > 10 | > 10 | Activity (Rattus norvegicus [2]): Active; Activity (Rattus norvegicus [10]): inactive; Activity (Rattus norvegicus [11]): Active; Activity (Rattus norvegicus [12]): inactive; IC50 ([5]; cho): Not Active; Activity (Rattus norvegicus [6]): Active; Imax [7]: inactive; Activity (Rattus norvegicus [13]): inactive; Emax [8]: 127%; EC50 ([9]; read-out: EC50): 86 nM; Activity (Rattus norvegicus [14]): inactive
COc1cc2c3c(c1)-c1c(O)cccc1C[C@H]3N(C)CC2 | 258 | 0.046 | 0.235 | –
C=CCOc1cccc2c1-c1cccc3c1[C@@H](C2)N(C)CC3 | 12 | > 10 | > 10 | IC50 ([5]; read-out: IC50): 323 nM; Imax [7]: 100%; Emax [8]: 61%; EC50 ([9]; read-out: EC50): 56 nM
C=C(C)COc1cccc2c1-c1cccc3c1[C@@H](C2)N(CCC)CC3 | 373 | > 10 | > 10 | –
CC1Cc2ccc3c(c2O1)-c1cc(O)cc2c1[C@@H](C3)N(C)CC2 (mixture of isomers) | 12 | – | – | –

Structure (SMILES) | Ki ([1]; read-out: Ki) [nM] | Ki (D(1A) dopamine receptor) [µM] | Ki (D(2) dopamine receptor) [µM] | other results
CCCN1CCc2cccc3c2[C@H]1Cc1ccc2c(c1-3)OC(C)C2 (mixture of isomers) | 340 | – | – | –
C#CCOc1cccc2c1-c1cccc3c1[C@@H](C2)N(CCC)CC3 | 55 | > 10 | > 10 | –
C=CCc1ccc2c(c1O)-c1cccc3c1[C@@H](C2)N(C)CC3 | 135 | > 10 | > 10 | –
C=C(C)Cc1ccc2c(c1O)-c1cccc3c1[C@@H](C2)N(CCC)CC3 | – | > 10 | > 10 | Ki ([1]; cho): Not Active
Cc1cc2ccc3c(c2o1)-c1cccc2c1[C@@H](C3)N(C)CC2 | 29 | > 10 | > 10 | –
CC#CCOc1cccc2c1-c1cccc3c1[C@@H](C2)N(CCC)CC3 | 125 | > 10 | > 10 | –
NCCc1c[nH]c2ccc(O)cc12 [SEROTONIN] | – | – | – | IC50 ([5]; cho): Not Active; Imax [7]: inactive
CCCN1CCc2cccc3c2[C@H]1Cc1cccc(OCC=C(C)C)c1-3 | 149 | > 10 | > 10 | –
C=CCc1ccc2c(c1O)-c1cccc3c1[C@@H](C2)N(CCC)CC3 | 793 | > 10 | > 10 | –
CN1CCc2cccc3c2[C@H]1Cc1cccc(O)c1-3 | 49 | 0.061 | 0.208 | –
CCCN1CCc2cccc3c2[C@H]1Cc1ccc2cc(C)oc2c1-3 | 320 | > 10 | > 10 | –
C=CCOc1cccc2c1-c1cc(OC)cc3c1[C@@H](C2)N(C)CC3 | 66 | > 10 | > 10 | –
C=CC(C)Oc1cccc2c1-c1cccc3c1[C@@H](C2)N(CCC)CC3 (mixture of isomers) | > 10000 | – | – | –
C=CCc1ccc2c(c1O)-c1cc(OC)cc3c1[C@@H](C2)N(C)CC3 | 144 | > 10 | > 10 | –
CCCN1CCc2cccc3c2[C@H]1Cc1cccc(O)c1-3 | 45 | > 10 | – | –
